Experimental data of several laboratories.
Protocols differ between the studies behind these lines.
CHEK1: Serine/threonine-protein kinase Chk1 (CHEK1, Homo sapiens, UniProt O14757)
PDE10A: cAMP and cAMP-inhibited cGMP 3',5'-cyclic phosphodiesterase 10A (PDE10A, Homo sapiens, UniProt Q9Y233)
SLC6A3: Sodium-dependent dopamine transporter (SLC6A3, Homo sapiens, UniProt Q01959)
PRMT1: Protein arginine N-methyltransferase 1 (PRMT1, Homo sapiens, UniProt Q99873)
FGFR2: Fibroblast growth factor receptor 2 (FGFR2, Homo sapiens, UniProt P21802)
PANK3: Pantothenate kinase 3 (PANK3, Homo sapiens, UniProt Q9H999)
PTPN22: Tyrosine-protein phosphatase non-receptor type 22 (PTPN22, Homo sapiens, UniProt Q9Y2R2)
Nuclear receptor ROR-gamma: Nuclear receptor ROR-gamma (Mus musculus, UniProt P51450)
SLC2A1: Solute carrier family 2, facilitated glucose transporter member 1 (SLC2A1, Homo sapiens, UniProt P11166)
TNK2: Activated CDC42 kinase 1 (TNK2, Homo sapiens, UniProt Q07912)

SMILES	target	assay	conditions	IC50
OCc1ccc(-c2ccc(-c3[nH]nc4c3Cc3cc(O)ccc3-4)cc2)cc1	CHEK1	enzyme activity, inhibitor	–	> 10000 nM
COc1cc(C[C@H]2C(=O)OC[C@@H]2Cc2ccc(OC)c(OC)c2)ccc1O	PDE10A	enzyme activity, inhibitor	–	> 5000 nM
COc1cc2c(cc1OCc1ccncc1)Nc1cc(-c3ccc([N+](=O)[O-])c(OC)c3)ccc1C(=O)N2	CHEK1	enzyme activity, inhibitor	–	5.17 nM
Clc1ccc(C(c2ccccc2)c2nnnn2CCCCN2CCN(CC=Cc3ccccc3)CC2)cc1 (stereo not drawn)	SLC6A3	transporter uptake, inhibitor	–	412 nM
N=C(NCCCSC[C@H]1O[C@@H](n2cnc3c(NCCCc4ccccc4)ncnc32)[C@H](O)[C@@H]1O)NC1CCC1	PRMT1	enzyme activity, inhibitor, fluorescence	–	249 nM
COc1cccc(CN(C(=O)CC(C)(C)C)[C@H]2C[C@@H](C(=O)N3CCNCC3)N(Cc3ccc4c(c3)OCO4)C2)c1	Protein smoothened (SMO, Homo sapiens, UniProt Q99835)	reporter gene, inhibitor, luciferase	–	1500 nM
COc1cc(-c2ccc3c(c2)Nc2ncccc2NC3=O)ccc1[N+](=O)[O-]	CHEK1	enzyme activity, inhibitor	–	> 10000 nM
CNC(=O)c1cc2c(Oc3ccc(NC(=O)C4(C(=O)Nc5ccc(F)cc5)CC4)cc3)ccnc2cc1OC	Discoidin domain-containing receptor 2 (DDR2, Homo sapiens, UniProt Q16832)	enzyme activity, inhibitor, radiometric	–	41 nM
Cc1ccc(NC(=O)c2ccc(C)c(C(F)(F)F)c2)cc1C#Cc1nn(C2CCC(O)CC2)c2ncnc(N)c12 (stereo not drawn)	FGFR2	enzyme activity, inhibitor, radiometric	–	40 nM
COC(=O)Cc1ccc2c(c1)NC(=O)c1ccc(-c3cccc4ccccc34)cc1N2	CHEK1	enzyme activity, inhibitor	–	> 10000 nM
Cc1cccc(-c2ccnc3c(C(=O)O)cnn23)c1	Toll-like receptor 8 (TLR8, Homo sapiens, UniProt Q9NR97)	reporter gene	–	> 20000 nM
CN(CCOc1ccc(CC2SC(=O)NC2=O)cc1)c1ccccn1 (stereo not drawn)	PANK3	enzyme activity, inhibitor, ATP luminescence	–	1700 nM
CC(=O)SCCNC(=O)CCNC(=O)[C@H](O)C(C)(C)COP(=O)(O)OP(=O)(O)OC[C@H]1O[C@@H](n2cnc3c(N)ncnc32)[C@H](O)[C@@H]1OP(=O)(O)O	PANK3	enzyme activity, inhibitor	–	170 nM
Clc1ccc(C(c2ccccc2)c2nnnn2CCCCN2CCC(Cc3ccc(Cl)c(Cl)c3)CC2)cc1 (stereo not drawn)	SLC6A3	transporter uptake, inhibitor	–	550 nM
O=C(O)C(=O)CC(=O)c1cccc(N(Cc2ccccc2)Cc2ccccc2)c1	PTPN22	enzyme activity, inhibitor, absorbance	pH 7	73000 nM
Clc1ccc(C(c2ccc(Cl)cc2)c2nnnn2CCCCN2CCC(Cc3ccccc3)CC2)cc1	SLC6A3	transporter uptake, inhibitor	–	172 nM
CC/C=C\C/C=C\C/C=C\C/C=C\C/C=C\CCCC(=O)O	DNA topoisomerase 1 (TOP1, Homo sapiens, UniProt P11387)	enzyme activity, inhibitor	–	20000 nM
Clc1ccc(C(c2ccccc2)c2nnnn2CCCCN2CCN(CCCc3ccccc3)CC2)cc1 (stereo not drawn)	SLC6A3	transporter uptake, inhibitor	–	415 nM
COc1ccc(-c2ccccc2)cc1NS(=O)(=O)c1cc(Cl)cc(Cl)c1O	ATP-citrate synthase (ACLY, Homo sapiens, UniProt P53396)	enzyme activity, inhibitor	–	460 nM
Cc1cc(Nc2cc(CN3CCOCC3)c3nc(C)c(Cc4ccc(Cl)cc4F)n3n2)n[nH]1	FGFR2	enzyme activity, inhibitor, TR-FRET	–	32 nM
COc1cc(-c2ccc(-c3[nH]nc4c3Cc3cc(CNC5CCC(O)CC5)ccc3-4)cc2)ccc1O (stereo not drawn)	CHEK1	enzyme activity, inhibitor	–	59.4 nM
S=C(SSC(=S)N1CCOCC1)N1CCOCC1	PTPN22	enzyme activity, inhibitor, fluorescence	pH 6.5	23000 nM
COC(=O)Cc1ccc2c(c1)NC(=O)c1ccc(-c3cn(C)cn3)cc1N2	CHEK1	enzyme activity, inhibitor	–	7810 nM

SMILES	target	assay	conditions	IC50
COc1ccc(S(=O)(=O)ON=C2C=C(C)C(=O)C(C)=C2)cc1	Histone acetyltransferase KAT2A (KAT2A, Homo sapiens, UniProt Q92830)	enzyme activity, inhibitor, radiometric	–	33900 nM
CCOc1ccc2c(-c3cc(C)nc(Nc4cc(OC)cc(C(F)(F)F)c4)n3)cnn2n1	Dual specificity protein kinase CLK4 (CLK4, Homo sapiens, UniProt Q9HAZ1)	enzyme activity, inhibitor	–	> 10000 nM
CCN(CC)C(=O)CC(c1ccc2c(c1)OCO2)c1c(O)cc(OC)cc1OC (stereo not drawn)	Nuclear receptor ROR-gamma	reporter gene	–	> 50000 nM
COc1cc(-c2ccc3c(c2)Nc2ccc(N)cc2NC3=O)ccc1[N+](=O)[O-]	CHEK1	enzyme activity, inhibitor	–	16.6 nM
Fc1ccc(C(c2ccc(F)cc2)c2nnnn2CCCCN2CCC(c3ccccc3)CC2)cc1	SLC6A3	transporter uptake, inhibitor	–	55.7 nM
C/C(=N\O)c1ccc(-c2ccc(O)c(C)c2)c(Cl)c1O	SLC2A1	transporter uptake, inhibitor, radiometric	–	11100 nM
Fc1ccc(C(c2ccc(F)cc2)c2nnnn2CCCCN2CCC(Cc3ccccc3)CC2)cc1	SLC6A3	transporter uptake, inhibitor	–	57.9 nM
O=C(O)C1=CCCN(CCON=C(c2ccccc2)c2ccccc2)C1	Sodium- and chloride-dependent GABA transporter 1 (Slc6a1, Rattus norvegicus, UniProt P23978)	ligand displacement, radioligand	–	390 nM
CSc1ccc(/C=C2/C(C)=C(CC(=O)O)c3cc(F)ccc32)cc1	PDE10A	enzyme activity, inhibitor	–	> 100000 nM
N=C(NCCCSC[C@H]1O[C@@H](n2cnc3c(NCCCc4ccccc4)ncnc32)[C@H](O)[C@@H]1O)NC1CC1	PRMT1	enzyme activity, inhibitor, fluorescence	–	1180 nM
CCCC[C@H](NC(=O)C1CN(C)C1)c1ncc(-c2cc3ccccc3nc2OC)[nH]1	Histone deacetylase 5 (HDAC5, Homo sapiens, UniProt Q9UQL6)	enzyme activity, inhibitor	–	> 30000 nM
COc1cc(-c2ccc3c(c2)Nc2ccc(NC(=O)c4cc[nH]n4)cc2NC3=O)ccc1[N+](=O)[O-]	CHEK1	enzyme activity, inhibitor	–	9.06 nM
C/C(=N\O)c1ccc(-c2cccc(O)c2)c(Cl)c1O	SLC2A1	transporter uptake, inhibitor, radiometric	–	15700 nM
c1ccc(CCC2CCN(CCCn3nnnc3C(c3ccccc3)c3ccccc3)CC2)cc1	SLC6A3	transporter uptake, inhibitor	–	726 nM
COc1cc(N2CCN(C)CC2)ccc1Nc1ncc2c(n1)N(C)c1ccccc1C(=O)N2CC(F)(F)F	TNK2	cell-free assay, TR-FRET	–	5000 nM
CCN(CC)C(=S)SSC(=S)N(CC)CC	PTPN22	enzyme activity, inhibitor, fluorescence	pH 6.5	47000 nM
C#CCNC(=N)NCCCSC[C@H]1O[C@@H](n2cnc3c(NCCCc4ccccc4)ncnc32)[C@H](O)[C@@H]1O	PRMT1	enzyme activity, inhibitor, fluorescence	–	2090 nM
Fc1ccc(C(c2ccc(F)cc2)c2nnnn2CCCCN2CCC(Cc3ccc(Cl)c(Cl)c3)CC2)cc1	SLC6A3	transporter uptake, inhibitor	–	608 nM
COc1cc(O)c(C(CC(=O)Nc2ccc(C)cc2)c2ccc3c(c2)OCO3)c(OC)c1 (stereo not drawn)	Nuclear receptor ROR-gamma	reporter gene	–	> 50000 nM
COc1ccc2c(c1)C(CC(=O)Nc1cccnc1)=C(C)/C2=C/c1cc(OC)c(OC)c(OC)c1	PDE10A	enzyme activity, inhibitor, FP	–	300 nM
CCn1ncc2c1-c1cnc(N)c(c1)O[C@H](C)c1cc(F)ccc1-c1nn(C)nc1C2	TNK2	enzyme activity, inhibitor, radiometric	–	77 nM
CO[C@H]1O[C@H](COS(=O)(=O)O)[C@@H](O[C@@H]2O[C@@H](C(=O)O)[C@@H](O[C@H]3O[C@H](COS(=O)(=O)O)[C@@H](O[C@@H]4O[C@H](C(=O)O)[C@@H](O[C@H]5O[C@H](COS(=O)(=O)O)[C@@H](O)[C@H](O)[C@H]5NS(=O)(=O)O)[C@H](O)[C@H]4O)[C@H](OS(=O)(=O)O)[C@H]3NS(=O)(=O)O)[C@H](O)[C@H]2OS(=O)(=O)O)[C@H](O)[C@H]1NS(=O)(=O)O	Coagulation factor XI (F11, Homo sapiens, UniProt P03951)	enzyme activity, inhibitor, absorbance	pH 7.4	> 360000 nM
